This is a sample that favours compounds with a hit; in the whole collection about 4.6% have one here.
NLRP3 yeast inh: inhibitors of NALP3 inflammasome in yeast; AID 2825; inhibition, % at 10 µM; Yeast reconstituted NLRP3/ASC/caspase-1, beta-gal luminescence, 24 h; 0.39% of 330,000 active;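 active = inhibition of 50% or more; inactive = inhibition below 50%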
Arr AP2 block: human beta-arrestin and AP2 interaction inhibition; FITC-arrestin peptide / GST-AP2 beads, flow cytometry; AP2 beta2 appendage carries R879A mutation; inhibition, % at 10 µM; 0.31% of 340,000 active;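 active = inhibition above a set limit, near 3 SD of compounds lacking own fluorescence, cut at about 54% in these data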
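system = GST-tagged AP2 beta2-adaptin appendage (R879A) on 4 µm glutathione beads | reagent = FITC-labelled arrestin peptide probe, 50 nM final | schedule = compound with beads 12 min RT, then probe 1 h RT | signal = HyperCyt-sampled flow cytometry, FL1 channel, ex 488/em 535 nm | read-out = percent response from loss of bead-bound FITC fluorescence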
ALR inh: blocks human ALR sulfhydryl oxidase activity | inhibition, % (no concentration beside the values) | purified ALR, DTT oxidation, H2O2 HRP-luminol luminescence | 3.8% of 290,000 active;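 active = mean replicate inhibition above about 79%, with every replicate also reaching it, limit read from the data; inconclusive = only one of the two criteria met; inactive = mean below limit and not every replicate reaching it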
Target sequence (P55789 whole entry, looked up): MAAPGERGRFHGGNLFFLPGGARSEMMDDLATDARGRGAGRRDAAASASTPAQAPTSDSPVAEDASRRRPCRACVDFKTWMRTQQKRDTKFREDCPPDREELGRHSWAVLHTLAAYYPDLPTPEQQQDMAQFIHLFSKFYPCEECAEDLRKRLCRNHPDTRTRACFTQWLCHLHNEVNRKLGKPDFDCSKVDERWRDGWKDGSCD
PolyA inhibitor: yeast polyadenylation inhibition; S. cerevisiae SKY197-pL101 polyadenylation reporter, beta-gal luminescence; efflux-impaired pdr1/pdr3 knockout yeast; score 100 = 6 SD above DMSO; activity score, % at 12 µM; 0.02% of 300,000 active;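 active = lowest replicate activity score at least 50, where 100 means six control SD above control mean; inconclusive = lowest score under 50 but half or more replicates reach 50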;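 note: yeast exposed to compound for 9 h at 30 °C; higher score means more reporter readthrough which indicates perturbed polyadenylation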
DSG3 Ab inh: inhibitors of pemphigus antibody binding to human desmoglein-3. P32926. DSG3-coupled beads, scFv-anti-DSG3-GFP binding, flow cytometry; hits give low values. binding (percent of control), % at 10 µM. 0.48% of 310,000 active;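 active = binding more than 3 SD below its plate's average and above zero; inconclusive = below that plate limit but binding exactly zero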;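 note: hits lower antibody fragment binding to DSG3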
NALP1 inh: blocks the NALP1 inflammasome reconstituted in yeast | S. cerevisiae NALP1/ASC/caspase-1 growth, X-gal OD620, 72 h | inhibition, % at 10 µM | 0.61% of 280,000 active | AID 2071; in the data active = inhibition mostly above about 24%, no sharp cut-off; inactive = mostly below about 32%
Of the large screens only hits and unclear results are named; the others gave an inactive call.

CCC(=O)N1CCN=C1SCc1ccc(Cl)cc1	ALR inh 98
COc1cc(/C=N/NC(=S)NCC2CCCO2)cc(OC)c1OC (configuration not stated)	DSG3 Ab inh 84 (no result: NALP1 inh)
c1ccc(-c2csc(Nc3ncccn3)n2)cc1	none
CN(C)c1ccc(/C=C(/C(=O)c2ccc(Cl)cc2Cl)n2cncn2)cc1	none (no result: ALR inh, DSG3 Ab inh, NALP1 inh)
COc1ccc2cc3c(N)nn(C(=O)c4cccc(F)c4)c3nc2c1	none (no result: NALP1 inh)
COc1ccc(S(=O)(=O)N(C)CC(=O)N2CCN(c3ccccc3)CC2)cc1	none (no result: DSG3 Ab inh)
COc1cc(C(=O)NCC2CCCO2)ccc1OCc1ccc(Cl)cc1 (configuration not stated)	none (no result: PolyA inhibitor, NALP1 inh)
NNc1nc(-c2ccccc2)cs1	ALR inh 99.1
CC(=O)c1sc(-c2ccccc2)cc1NS(=O)(=O)c1ccccc1	DSG3 Ab inh 75.3
CCCC(=O)OCCNc1cc(SCc2ccco2)c2nonc2c1[N+](=O)[O-]	none (no result: DSG3 Ab inh)
Cc1ccc(Sc2nc3ccc(C)cn3c(=O)c2/C=N/O)cc1	ALR inh 99
COc1ccc(NC(=O)c2cccs2)cc1	none
CC(C)NC(=O)CSc1c2c(nc3ccccc13)CCCC2	ALR inh 76
Cc1ccc(S(=O)(=O)N2C[C@@H]3[C@H]4CC[C@H](C4)[C@@H]3[C@@H](C)[C@@H]2c2ccn([Si](C(C)C)(C(C)C)C(C)C)c2)cc1	none (no result: NLRP3 yeast inh, ALR inh, PolyA inhibitor, NALP1 inh)
O=C(CCSCc1ccccc1Cl)NCc1ccco1	ALR inh 93.3
CCOC(=O)c1c(C)[nH]c(C(=O)OCC(=O)NCc2ccco2)c1C	none (no result: NLRP3 yeast inh, Arr AP2 block, ALR inh, PolyA inhibitor, NALP1 inh)
O=C(N/N=C/c1ccc(O)cc1)c1cc(C23CC4CC(CC(C4)C2)C3)[nH]n1	ALR inh 91 (no result: NALP1 inh)
Nc1ccn(C2OC(COC(=O)C34CC5CC(CC(C5)C3)C4)C(O)C2O)c(=O)n1 (configuration not stated)	none (no result: NLRP3 yeast inh, ALR inh, PolyA inhibitor, NALP1 inh)
Cc1nn2c(=S)[nH]nc2[nH]c1=O	ALR inh 95
Cc1ccc(C(=O)Nc2ccc(O)cc2C(=O)O)cc1C	ALR inh 98
Cc1c(C=C(C#N)c2ccc([N+](=O)[O-])cc2)c(=O)n(-c2ccccc2)n1C	none (no result: NLRP3 yeast inh, ALR inh, PolyA inhibitor, NALP1 inh)
O=C(NC(=S)NCc1ccncc1)c1ccccc1	ALR inh 93.7
COc1ccc(N2CCN(C(=O)CN(C)S(=O)(=O)c3cccs3)CC2)cc1	ALR inh 99 (no result: DSG3 Ab inh)
CCCSc1cc(NCCOC(=O)CCC)c([N+](=O)[O-])c2nonc12	ALR inh 97
Cc1cccnc1NC(=O)CCCNC(=O)c1ccc(Cl)cc1	none (no result: NALP1 inh)
O=C(CCc1[nH]c2ccccc2c1Sc1ccccc1)NCCO	ALR inh 99
Cc1ccc2[nH]cc(CCNC(=O)c3cccs3)c2c1	ALR inh 97
CCCCCCc1c(C)c2ccc(OCC(=O)N[C@@H](Cc3ccccc3)C(=O)O)cc2oc1=O	ALR inh 97
COc1ccc(C(=O)N2C=Cc3ccccc3C2C(N)=O)cc1 (configuration not stated)	none (no result: NLRP3 yeast inh, Arr AP2 block, ALR inh, PolyA inhibitor, NALP1 inh)
COc1cc(/C=C2\SC(=S)N(NS(=O)(=O)c3ccc(C)cc3)C2=O)ccc1O	ALR inh 99.2, PolyA inhibitor inconclusive
CCN=c1sc(C(=O)NCCc2ccccc2)cc(=O)n1CC	NALP1 inh 16
COc1cc(/C=C2/C(=O)ON=C2c2ccccc2)ccc1O	ALR inh 95.0
COC(=O)c1cc2sc(Cl)cc2n1Cc1nc(-c2cccc(C)c2)oc1C	none (no result: NLRP3 yeast inh, Arr AP2 block, ALR inh, PolyA inhibitor, DSG3 Ab inh)
c1cc2c(cc1C1CCCCC1)c1c3n2CCCNC3CCC1 (configuration not stated)	NALP1 inh 41.4
c1ccc(-c2nc(CSc3n[nH]c(-c4cccs4)n3)cs2)cc1	ALR inh 98
Brc1ccc(-c2nc3ncccn3c2NC2CCCCC2)o1	ALR inh 98.7
COC(=O)CSc1nnc(C)c(=O)[nH]1	none
Cc1ccc(-n2nc(C(=O)NCc3ccc(C)o3)c3c4ccccc4n(C)c3c2=O)cc1	NALP1 inh 38.5
CCc1c(C)nc(SCC(=O)Nc2ccc3c(c2)OCCO3)[nH]c1=O	ALR inh 99
COc1ccc(-c2cc3cccc(OC)c3oc2=O)cc1	none
CCN(CC)CCNC(=O)c1cc(Nc2ccc(OC)c(OC)c2)nc2ccccc12	none
Cn1nc(C(=O)Nc2cccc(S(N)(=O)=O)c2)c2ccccc2c1=O	NALP1 inh 40
NC(=O)CSc1ncc(-c2ccccc2)[nH]1	none
COC(=O)CSc1nnc(CNS(=O)(=O)c2ccc(C)cc2)n1C	NALP1 inh 36.5 (no result: DSG3 Ab inh)
CC(=O)c1cccc(S(=O)(=O)NCC(C)(C)N2CCOCC2)c1	none
NC(=O)CC(NC(=O)c1ccc(Br)cc1)c1ccc(N2CCCCCC2)c([N+](=O)[O-])c1 (configuration not stated)	none
CCOc1ccc(S(=O)(=O)Nc2nc3ccccc3nc2Nc2ccc(N3CCOCC3)cc2)cc1	ALR inh 93.2
Cc1csc(NC(=O)CSc2nc3ccccc3s2)n1	ALR inh 97
O=C(CCS(=O)(=O)c1ccccc1)Nc1nc(-c2cccs2)cs1	DSG3 Ab inh 69.1
C=Cc1cnc([N+](=O)[O-])n1C	none (no result: NLRP3 yeast inh, Arr AP2 block, ALR inh, PolyA inhibitor, NALP1 inh)
O=C(NCC(c1cccnc1)N1CCN(c2ccc(F)cc2)CC1)c1ccc2c(c1)OCO2 (configuration not stated)	none
O=C(O)c1ccccc1N=Nc1ccc(O)cc1	ALR inh 99 (no result: NALP1 inh)
CC(=O)Nc1ccc(NCN2C(=O)[C@@H]3[C@H]4CC[C@H](C4)[C@@H]3C2=O)cc1	ALR inh 94
CCOc1ccc2nc(SC3CC(=O)N(c4ccccc4)C3=O)sc2c1 (configuration not stated)	none (no result: DSG3 Ab inh)
COCCNC(=O)C(=O)NCC(c1ccc2c(c1)OCO2)N1CCN(c2ccc(F)cc2)CC1 (configuration not stated)	none
Cc1ccc(-c2nc3ncccn3c2NC2CCCC2)o1	ALR inh 98.7
N#CC1(NC(=O)CSc2nc3ccc([N+](=O)[O-])cc3s2)CCCCC1	none (no result: NALP1 inh)
O=C(Cc1c(F)cccc1Cl)Nc1ccccc1-c1ccccc1	DSG3 Ab inh 47

Screening results as filed in PubChem.
